Measurements reported in ChEMBL document CHEMBL2202989, “New adamantane phenylalkylamines with σ-receptor binding affinity and anticancer activity, associated with putative antagonism of neuropathic pain” (J Med Chem, 2012).

Assays:
[1] = test system: HCT-116; experiment: Growth inhibition of human HCT116 cells after 48 hrs by SRB assay; type: functional; details: HCT-116, 48 h
In short: (§1)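 Cells grown in RPMI 1640 with 5% heat-inactivated FCS, 2 mM L-glutamine and antibiotics, 37 °C, 5% CO2. Seeded at 3500–30000 cells/well and left 24 h before dosing. DMSO solutions added at 10-fold dilutions from 100 to 0.01 μM for 48 h. Cells TCA-fixed and SRB-stained, absorbance read at 540 nm; GI50 derived against the time-zero plate.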

[2] = target: Sigma non-opioid intracellular receptor 1 (Homo sapiens, UniProt Q99720); experiment: Displacement of [3H]-(+)-pentazocine from sigma 1 receptor in human Jurkat cell membrane; type: cell membranes
In short: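 Jurkat cell membranes incubated with 8 nM [3H](+)-pentazocine and a range of test concentrations for 2 h at 22 °C in Tris-HCl buffer, pH 7.4. Nonspecific binding defined with 10 μM haloperidol. Run in triplicate.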

[3] = Displacement of [3H]1,3-di-otolylguanidine from sigma 2 receptor in rat cerebral cortex membranes; type: cell membranes, Membrane
In short: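 Rat cerebral cortex membranes incubated with 5 nM [3H]DTG plus 300 nM (+)-pentazocine to mask σ1 sites, together with a range of test concentrations, 2 h at 22 °C in Tris-HCl, pH 7.4. Nonspecific binding defined with 10 μM haloperidol.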

[4] = Displacement of [3H]batrachotoxin benzoate from Na+ channel after 60 mins by liquid scintillation counting
In short: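 Na+ channel site 2 binding: vesicle preparation (150−500 μg protein) incubated 60 min with 20−25 nM [3H]BTX-B and 50 μg Leiurius quinquestriatus venom. Buffer was 130 mM choline chloride, 50 mM HEPES/Tris pH 7.4, glucose, MgSO4, KCl, BSA. Filtered on GF/C with cold washes; scintillation counting. Nonspecific binding defined with 250 μM veratridine.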

[5] = test system: MCF7; experiment: Growth inhibition of human MCF7 cells after 48 hrs by SRB assay; type: functional; details: MCF7, 48 h; in short: as §1
[6] = test system: U-251; experiment: Growth inhibition of human U251 cells after 48 hrs by SRB assay; type: functional; details: U-251, 48 h; in short: as §1
[7] = test system: NHDF; experiment: (§2) Growth inhibition of human NHDF cells after 48 hrs by SRB assay; type: cell-based; details: nhdf, 48 h; in short: as §1
[8] = as §2; type: cell-based; details: NHDF cells; in short: as §1
[9] = test system: BXPC-3; experiment: Growth inhibition of human BxPC3 cells after 48 hrs by SRB assay; type: functional; details: BXPC-3, 48 h; in short: as §1
[10] = test system: MIA PaCa-2; experiment: Growth inhibition of human MIAPaCa2 cells after 48 hrs by SRB assay; type: functional; details: MIA PaCa-2, 48 h; in short: as §1
[11] = test system: BXPC-3; experiment: Antitumor activity against human BxPC3 cells xenografted in SCID mouse assessed as tumor growth inhibition at 70 mg/kg, ip administered twice a week for three cycles measured after 3 cycles relative to control; type: functional; details: BXPC-3, ip, route intraperitoneal, read-out: TGI
In short: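 BxPC3 xenografts were grown in SCID mice from inocula of 10^6 exponentially growing cells, with 10 mice (20 tumors) per group. Treatment started ip once tumors averaged about 100 mm3. The test agent was given in 5% Tween 80 and gemcitabine in water for injection. Tumor volume was measured by caliper twice weekly and %ΔT/ΔC was computed; two-tailed Student's t test.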

[12] = test system: PC-3; experiment: Antitumor activity against human PC3 cells xenografted in SCID mouse assessed as primary tumor occurrence at 20 mg/kg, ip administered once a week for two cycles measured after 2 cycles relative to control; type: functional; details: route intraperitoneal
In short: (§3)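 PC3 xenografts were grown in SCID mice (10^6 cells per inoculum), 14 mice (28 tumors) per group, dosed ip from about 100 mm3. The test agent was given in 5% Tween 80; paclitaxel was given in Cremophor diluted in saline, with a vehicle of 1:1 ethanol/Cremophor diluted 1:3 in saline. Volume and %ΔT/ΔC were derived from caliper readings twice weekly. Occurrence of primary tumors and of axillary and bone metastases was scored (n = 7). Two-tailed t test.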

[13] = test system: PC-3; experiment: Antitumor activity against human PC3 cells xenografted in SCID mouse assessed as bone metastasis at 20 mg/kg, ip administered once a week for two cycles measured after 2 cycles relative to control; type: functional; details: route intraperitoneal; in short: as §3
[14] = test system: PC-3; experiment: Antitumor activity against human PC3 cells xenografted in SCID mouse assessed as axillary metastasis at 20 mg/kg, ip administered once a week for two cycles measured after 2 cycles relative to control; type: functional; details: route intraperitoneal; in short: as §3
[15] = test system: DU-145; experiment: Antitumor activity against human DU145 cells xenografted in SCID mouse assessed as tumor growth inhibition at 20 mg/kg, ip administered once a week for two cycles measured after 2 cycles relative to control; type: functional; details: DU-145, ip, route intraperitoneal, read-out: TGI
In short: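 DU145 xenografts were grown in SCID mice from 10^6-cell inocula, with at least 30 animals in total. Treatment started ip at a mean tumor volume of about 100 mm3. The test agent was given in 5% Tween 80; paclitaxel was dissolved in Cremophor and diluted in saline. Caliper volumes were taken twice weekly and %ΔT/ΔC calculated; two-tailed t test.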

[16] = test system: PC-3; experiment: Antitumor activity against human PC3 cells xenografted in SCID mouse assessed as tumor growth inhibition at 20 mg/kg, ip administered once a week for two cycles measured after 2 cycles relative to control; type: functional; details: PC-3, ip, route intraperitoneal, read-out: TGI; in short: as §3
[17] = read-out: LC50 (the source's name)

Sequence of Sigma non-opioid intracellular receptor 1 (Q99720 whole entry): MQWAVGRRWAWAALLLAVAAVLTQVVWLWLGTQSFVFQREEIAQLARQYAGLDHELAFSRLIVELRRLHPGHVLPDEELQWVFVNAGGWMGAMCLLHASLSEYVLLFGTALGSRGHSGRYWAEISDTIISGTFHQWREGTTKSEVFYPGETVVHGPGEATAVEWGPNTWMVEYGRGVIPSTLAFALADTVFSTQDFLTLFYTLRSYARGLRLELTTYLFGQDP

For `c1ccc(CN2CCN(CCCc3ccc(C(c4ccccc4)C45CC6CC(CC(C6)C4)C5)cc3)CC2)cc1` (centres undefined), the GI50 [1] was 7.72 µM, the TGI [1] was 39.7 µM and the CC50 [1, 17] was 0.0829 µM. For the same compound, the IC50 [2] was 0.0361 µM, the IC50 [3] was 0.0283 µM and the IC50 [4] was 0.0115 µM. It also gave a GI50 [5] of 6.76 µM, a TGI [5] of 61.7 µM and a CC50 [5, 17] of 0.1 µM. The GI50 [6] was 36.4 µM, the TGI [6] was 79.1 µM and the CC50 [6, 17] was 0.1 µM. It also gave an LC50 [7] of 100 µM, a TGI [7] of 100 µM and a GI50 at 48 h [8] of 39.5 µM. For the same compound, the GI50 [9] was 36.8 µM, the LC50 [9] was 0.1 µM and the TGI [9] was 100 µM.

With `Nc1ccn([C@@H]2O[C@H](CO)[C@@H](O)C2(F)F)c(=O)n1` [GEMCITABINE] the GI50 [10] was 35.8 µM, the TGI [10] was 100 µM and the CC50 [10, 17] was 0.1 µM. The inhibition in vivo at 70 mg/kg [11] was 38.1%, the GI50 [9] was 3.64 µM and the TGI [9] was 9.05 µM.

`CC(=O)O[C@H]1C(=O)[C@@]2(C)[C@H]([C@H](OC(=O)c3ccccc3)[C@]3(O)C[C@H](OC(=O)[C@H](O)[C@@H](NC(=O)c4ccccc4)c4ccccc4)C(C)=C1C3(C)C)[C@]1(OC(C)=O)CO[C@@H]1C[C@@H]2O` [PACLITAXEL] gave an Activity [12] of 100%, an Activity [13] of 86% and an Activity [14] of 14%. The inhibition in vivo at 20 mg/kg [15] was 26.6% and the inhibition in vivo at 20 mg/kg [16] was 79.1%.
